ChEMBL document CHEMBL6182837, “Discovery and biological evaluation of nitrofuranyl-pyrazolopyrimidine hybrid conjugates as potent antimicrobial agents targeting Staphylococcus aureus and methicillin-resistant S. aureus” (RSC Med Chem, 2025)
Values after ≈ are worked out from the molar mass of the structure shown. Active and inactive are the calls of the source. No cut-off for these calls is given here.

Columns and labels:
Staphylococcus aureus [1] = test: Antibacterial activity against methicillin-resistant Staphylococcus aureus ATCC 15187 infected in male […] mouse assessed as reduction in bacterial load in lung at 50 mg/kg measured after 24 hrs by colony counting method; assay type: functional, organism-based
Method in brief: (§1)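 Mouse peritonitis model: 0.1 ml MRSA suspension (10^8 CFU ml−1) given intraperitoneally; treatment intraperitoneal at 50 or 100 mg kg−1 at 2 and 5 h post-infection, with saline and vancomycin (50 mg kg−1) controls; killed at 24 h; kidney and lung homogenates plated on Mueller–Hinton agar with 20 μg ml−1 ciprofloxacin, 24 h; CFU ml−1; unpaired t-test.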

Staphylococcus aureus [2] = test: Induction of morphological disruption in Staphylococcus aureus ATCC 29213 at 1 to 2 times MIC incubated for 2 to 6 hrs by SEM analysis; assay type: functional, organism-based; conditions: time 2-6 hrs
Method in brief: (§2)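 Bacteria incubated for 2 h and 6 h at 1×, 2× and 4× MIC, with vancomycin and daptomycin at 1× and 2× MIC and untreated cells; cell morphology imaged by scanning electron microscopy.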

Staphylococcus aureus [3] = test: Disruption of pre-formed biofilms of methicillin-resistant Staphylococcus aureus ATCC 15187 at 4 to 6 times MIC incubated for 24 hrs by absorbance based method relative to control; assay type: functional
Staphylococcus aureus [4] = test: Induction of morphological disruption in methicillin-resistant Staphylococcus aureus ATCC 15187 at 1 to 2 times MIC incubated for 2 to 6 hrs by SEM analysis; assay type: functional, organism-based; conditions: time 2-6 hrs; method in brief: as §2
Staphylococcus aureus [5] = test: Antibacterial activity against Staphylococcus aureus SA-K2192 overexpressing TetK by Alamar blue staining based analysis; assay type: functional
Staphylococcus aureus [6] = test: Disruption of pre-formed biofilms of Staphylococcus aureus ATCC 29213 at 4 to 6 times MIC incubated for 24 hrs by absorbance based method relative to control; assay type: functional
Staphylococcus aureus [7] = test: Inhibition of biofilm formation of Staphylococcus aureus ATCC 29213 at 0.5 times MIC incubated for 27 hrs by absorbance based method; assay type: functional, organism-based
Staphylococcus aureus [8] = test: Antibacterial activity against methicillin-resistant Staphylococcus aureus ATCC 15187 infected in male […] mouse assessed as reduction in bacterial load in kidney at 50 mg/kg measured after 24 hrs by colony counting method; assay type: functional, organism-based; method in brief: as §1
Staphylococcus aureus [9] = test: Inhibition of biofilm formation of methicillin-resistant Staphylococcus aureus ATCC 15187 at 0.5 times MIC incubated for 27 hrs by absorbance based method; assay type: functional, organism-based
Staphylococcus aureus [10] = test: Antibacterial activity against Ciprofloxacin-sensitive Staphylococcus aureus […] by Alamar blue staining based analysis; assay type: functional
Staphylococcus aureus [11] = test: Antibacterial activity against Staphylococcus aureus SA-K2191 overexpressing MsrA by Alamar blue staining based analysis; assay type: functional
Staphylococcus aureus [12] = test: Antibacterial activity against Staphylococcus aureus SA-1199B overexpressing NorA by Alamar blue staining based analysis; assay type: functional
Staphylococcus aureus [13] = test: Disruption of cell membrane integrity in Staphylococcus aureus ATCC 29213 assessed as red fluorescence at 2 times MIC incubated for 2.5 hrs by DAPI/PI staining based fluorescence microscopy; assay type: functional, organism-based
Method in brief: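 Bacteria treated at 1× and 2× MIC, with vancomycin 2× MIC as control and an untreated blank; stained with DAPI (all cells) and propidium iodide (membrane-damaged cells); imaged by fluorescence microscopy, red PI signal taken as membrane damage.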

CN[C@H](CC(C)C)C(=O)N[C@H]1C(=O)N[C@@H](CC(N)=O)C(=O)N[C@H]2C(=O)N[C@H]3C(=O)N[C@H](C(=O)N[C@H](C(=O)O)c4cc(O)cc(O)c4-c4cc3ccc4O)[C@H](O)c3ccc(c(Cl)c3)Oc3cc2cc(c3O[C@@H]2O[C@H](CO)[C@@H](O)[C@H](O)[C@H]2O[C@H]2C[C@](C)(N)[C@H](O)[C@H](C)O2)Oc2ccc(cc2Cl)[C@H]1O [VANCOMYCIN]
Activity (Staphylococcus aureus [1]): Active | Activity (Staphylococcus aureus [2]): Active | Activity (Staphylococcus aureus [3]): 40% | Activity (Staphylococcus aureus [4]): Active | MIC (Staphylococcus aureus [5]): 0.56 µg/mL (≈ 0.386 µM) | Activity (Staphylococcus aureus [6]): 40% | inhibition (Staphylococcus aureus [7]): inactive | Activity (Staphylococcus aureus [8]): Active | inhibition (Staphylococcus aureus [9]): inactive | MIC (Staphylococcus aureus [10]): 0.25 µg/mL (≈ 0.173 µM) | MIC (Staphylococcus aureus [11]): 0.25 µg/mL (≈ 0.173 µM) | MIC (Staphylococcus aureus [12]): 0.25 µg/mL (≈ 0.173 µM) | Activity (Staphylococcus aureus [13]): Active
